According to ChEMBL document CHEMBL3227921, “Synthetic antagonists of in vivo responses by the rat uterus to oxytocin” (J Med Chem, 1979):
Activity calls are given as the source filed them. No cut-off for these calls is given here. Numbered stars: 1 amine (or outer) side, 2 acyl side, 3 side chain; on linkers, the order of the positions; unused ones are H or OH. Bridge positions count the residues as written; N and C are the ends. Square brackets hold non-standard residues; d marks the D form. Peptide text beside a SMILES is read from it. * marks the point of attachment. X1 = O=C(CC1(S[*:2])CCCCC1)[*:1]; X3 = CCC(CC)(CC(=O)[*:1])S[*:2]; X2 = CC(C)(CC(=O)[*:1])S[*:2]; X4 = NC(=O)NC(=O)CN*; Mpa = O=C(O)CCS

Columns and labels:
[1] = molecular target: T1, Oxytocin receptor (Rattus norvegicus, UniProt P70536); assay: Antagonist activity at oxytocin receptor in rat uterus pretreated with diethylstilbestrol compound treated 1 min prior to oxytocin addition; assay type: tissue-based; settings: read-out: pA2 (converted)
T1 sequence (P70536 whole entry): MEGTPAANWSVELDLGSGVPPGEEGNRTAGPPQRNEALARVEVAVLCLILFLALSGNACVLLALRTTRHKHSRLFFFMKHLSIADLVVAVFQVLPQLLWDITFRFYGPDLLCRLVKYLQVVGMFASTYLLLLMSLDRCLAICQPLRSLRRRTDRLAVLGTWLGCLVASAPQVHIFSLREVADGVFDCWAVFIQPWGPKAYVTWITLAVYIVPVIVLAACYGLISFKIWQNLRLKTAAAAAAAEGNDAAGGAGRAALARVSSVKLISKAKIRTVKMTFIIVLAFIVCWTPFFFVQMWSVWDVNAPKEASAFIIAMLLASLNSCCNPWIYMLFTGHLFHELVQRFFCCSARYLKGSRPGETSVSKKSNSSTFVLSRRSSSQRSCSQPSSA
Method in brief: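 Isolated uterine horns from diethylstilbestrol-pretreated rats suspended in Munsick's solution without Mg2+. Isometric contractions recorded. Antagonist added to bath 1 min before agonist. pA2 calculated by Schild's method: negative log of the molar antagonist concentration that reduces the response to 2x units of agonist to the response to x units without antagonist. Mean ± SE over assay groups.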

[2] = system: Rattus norvegicus; assay: Antioxytocic activity in iv dosed rat uterus pretreated with diethylstilbestrol compound treated 1 min prior to oxytocin injection; assay type: functional, organism-based; settings: for Kb: read-out: pA2 (converted)
Method in brief: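 Anesthetized diethylstilbestrol-pretreated rats, modified Bisset uterus assay. Antagonist given intravenously 1 min before agonist. Read-out was integrated intrauterine pressure over 10 min after agonist injection. In vivo "pA2" estimated by the Dyckes et al. method; pA2 6.00 corresponds to 67 nmol/kg i.v. and 7.00 to 6.7 nmol/kg. Mean ± SE over assay groups.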

[3] = molecular target: T1, Oxytocin receptor; assay: Antagonist activity at oxytocin receptor in rat uterus pretreated with diethylstilbestrol compound treated 1 min prior to oxytocin addition in presence of 0.5 mM Mg2+; assay type: tissue-based; settings: read-out: pA2 (converted)
Method in brief: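 Uterine horns from rats pretreated with diethylstilbestrol, bathed in Munsick's solution containing 0.5 mM Mg2+. Isometric contractions recorded, with antagonist added 1 min ahead of agonist. Schild pA2 taken as negative log molar antagonist concentration reducing the 2x-agonist response to the x-unit response without antagonist. Mean ± SE, number of assay groups given.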

[4] = (§1) Antagonist activity at rat vasopressin receptor
Method in brief: (§2)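 Anesthetized rats, vasopressor responses recorded per Dekanski. Antagonist injected 1 min before agonist. In vivo "pA2" estimated by the method of Dyckes et al., which assumes a volume of distribution for the injected antagonist. Mean ± SE over assay groups.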

[5] = molecular target: T2, Oxytocin receptor (Rattus norvegicus) (UniProt P70536); assay: Partial agonist activity at oxytocin receptor in rat uterus pretreated with diethylstilbestrol compound treated 1 min prior to oxytocin addition in presence of 0.5 mM Mg2+
T2 sequence (whole entry): T1 sequence (P70536 whole entry)

[6] = species on record: Rattus norvegicus; assay: as §1; method in brief: as §2

COc1ccc(C[C@@H]2NC(=O)CC(C)(C)SSC[C@@H](C(=O)N3CCC[C@H]3C(=O)N[C@@H](CCCN=C(N)N)C(=O)NCC(N)=O)NC(=O)[C@H](CC(N)=O)NC(=O)[C@H](CCC(N)=O)NC(=O)[C@H](Cc3ccccc3)NC2=O)cc1 (Y(Me)FQNCPRG-NH2; linker N-5 via X2)
Kb [1]: 24.5 nM

CC[C@H](C)[C@@H]1NC(=O)[C@H](Cc2ccc(OC)cc2)NC(=O)CC(C)(C)SSC[C@@H](C(=O)N2CCC[C@H]2C(=O)N[C@@H](CC(C)C)C(=O)NCC(N)=O)NC(=O)[C@H](CC(N)=O)NC(=O)[C@H](CCC(N)=O)NC1=O (Y(Me)IQNCPLG-NH2; linker N-5 via X2)
Kb [2]: 138 nM
Kb [3]: 15.8 nM
pA2 [4]: 7.59
Kb [1]: 17.4 nM

CC[C@H](C)[C@@H]1NC(=O)[C@H](Cc2ccc(OC)cc2)NC(=O)CC(C)(C)SSC[C@@H](C(=O)N2CCC[C@H]2C(=O)N[C@@H](CC(C)C)C(=O)NCC(N)=O)NC(=O)[C@H](CC(N)=O)NC(=O)[C@H]([C@@H](C)O)NC1=O (Y(Me)ITNCPLG-NH2; linker N-5 via X2)
Kb [2]: 145 nM
Kb [3]: 16.2 nM
pA2 [4]: 7.32
Kb [1]: 22.9 nM

CC[C@H](C)[C@@H]1NC(=O)[C@H](Cc2ccc(O)cc2)NC(=O)CC2(CCCCC2)SSC[C@@H](C(=O)N2CCC[C@H]2C(=O)N[C@@H](CC(C)C)C(=O)NCC(N)=O)NC(=O)[C@H](CC(N)=O)NC(=O)[C@H](CCC(N)=O)NC1=O (YIQNCPLG-NH2; linker N-5 via X1)
Kb [2]: 224 nM
Kb [3]: 70.8 nM
Kb [1]: 24.5 nM

CC[C@H](C)[C@@H]1NC(=O)[C@H](Cc2ccc(O)cc2)NC(=O)CC(C)(C)SSC[C@@H](C(=O)N2CCC[C@H]2C(=O)N[C@@H](CC(C)C)C(=O)NCC(N)=O)NC(=O)[C@H](CC(N)=O)NC(=O)[C@H](CCC(N)=O)NC1=O (YIQNCPLG-NH2; linker N-5 via X2)
Activity [5]: Active
Kb [3]: 2340 nM

CC[C@H](C)[C@@H]1NC(=O)[C@H](Cc2ccc(O)cc2)NC(=O)CC(CC)(CC)SSC[C@@H](C(=O)N2CCC[C@H]2C(=O)N[C@@H](CC(C)C)C(=O)NCC(N)=O)NC(=O)[C@H](CC(N)=O)NC(=O)[C@H](CCC(N)=O)NC1=O (YIQNCPLG-NH2; linker N-5 via X3)
Kb [2]: 631 nM
Kb [3]: 151 nM
pA2 [4]: 6.83
Kb [1]: 28.2 nM

CC[C@H](C)[C@@H]1NC(=O)[C@H](Cc2ccc(O)cc2)NC(=O)CC2(CCCCC2)SSC[C@@H](C(=O)N2CCC[C@H]2C(=O)N[C@@H](CC(C)C)C(=O)NCC(N)=O)NC(=O)[C@H](CC(N)=O)NC(=O)[C@H]([C@@H](C)O)NC1=O (YITNCPLG-NH2; linker N-5 via X1)
Kb [2]: 115 nM
Kb [3]: 15.5 nM
pA2 [4]: 5.86
Kb [1]: 12.3 nM

CC[C@H](C)[C@@H]1NC(=O)[C@H](Cc2ccc(O)cc2)NC(=O)CC(C)(C)SSC[C@@H](C(=O)N2CCC[C@H]2C(=O)N[C@@H](CC(C)C)C(=O)NCC(N)=O)NC(=O)[C@H](CC(N)=O)NC(=O)[C@H]([C@@H](C)O)NC1=O (YITNCPLG-NH2; linker N-5 via X2)
Kb [2]: 490 nM
Activity [5]: Active
Kb [3]: 589 nM
pA2 [4]: 6.67
Kb [1]: 30.2 nM

CC[C@H](C)[C@@H]1NC(=O)[C@H](Cc2ccc(O)cc2)NC(=O)CC(CC)(CC)SSC[C@@H](C(=O)N2CCC[C@H]2C(=O)N[C@@H](CC(C)C)C(=O)NCC(N)=O)NC(=O)[C@H](CC(N)=O)NC(=O)[C@H]([C@@H](C)O)NC1=O (YITNCPLG-NH2; linker N-5 via X3)
Kb [2]: 339 nM
Kb [3]: 43.7 nM
pA2 [4]: 6.3
Kb [1]: 19.1 nM

CC[C@H](C)[C@@H]1NC(=O)[C@H](Cc2ccc(OC)cc2)NC(=O)CCSSC[C@@H](C(=O)N2CCC[C@H]2C(=O)N[C@@H](CC(C)C)C(=O)NCC(=O)NC(N)=O)NC(=O)[C@H](CC(N)=O)NC(=O)[C@H](CCC(N)=O)NC1=O ([Mpa]Y(Me)IQNCPL-X4; disulfide 1-6)
Activity [2]: Active
Kb [3]: 245 nM
Activity [6]: Active
Kb [1]: 126 nM
